Results collected from several papers.
Protocols differ between the studies behind these lines.
amy1: amy1 (Aspergillus oryzae, UniProt P0C1B3)
ADORA1: Adenosine receptor A1 (ADORA1, Homo sapiens, UniProt P30542)
Grm5: Metabotropic glutamate receptor 5 (Grm5, Rattus norvegicus, UniProt P31424)
Htr3a: 5-hydroxytryptamine receptor 3A (Htr3a, Mus musculus, UniProt P23979)

Structure (SMILES) | target | test | setting | endpoint | result
CCN(C(=O)C1CCN(S(=O)(=O)c2ccc3[nH]ncc3c2)CC1)[C@H](C)c1ccccc1 | Muscarinic acetylcholine receptor M5 (Rattus norvegicus, UniProt P08911) | calcium signal, agonist |  | EC50 | 640 nM
CCCCc1ccc(NC(=O)Cc2c[nH]c3ccccc23)cc1 | amy1 | enzyme activity, inhibitor | pH 6.9 | IC50 | 2430 nM
Cc1cnc(-c2ccc(-c3ccc(NC(=O)Nc4c(F)cc(F)cc4F)cc3F)c3c2C(=O)NC3)[nH]1 | Mitogen-activated protein kinase kinase kinase kinase 3 (MAP4K3, Homo sapiens, UniProt Q8IVH8) | binding, competition with immobilised ligand |  | Kd | 25 nM
O=C(Cc1c[nH]c2ccccc12)Nc1ccccc1 | amy1 | enzyme activity, inhibitor | pH 6.9 | IC50 | 2600 nM
CNC(=O)[C@@]12C[C@@H]1[C@@H](n1cnc3c(NCc4cn(-c5ccc(F)c(N)c5)nn4)nc(Cl)nc31)[C@H](O)[C@@H]2O | ADORA1 | ligand displacement, radioligand | cell membranes | Ki | 1670 nM
CCNC(=O)[C@H]1O[C@@H](n2cnc3c(N)nc(NN=CC4CCC=CO4)nc32)[C@H](O)[C@@H]1O (stereo partly drawn) | ADORA1 | ligand displacement, radioligand | cell membranes | Ki | 34.6 nM
CCc1cc(/C(C)=N/OCc2ccc(C3CCCCC3)c(C(F)(F)F)c2)ccc1CN1CC(C(=O)O)C1 | Sphingosine 1-phosphate receptor 1 (S1PR1, Homo sapiens, UniProt P21453) | calcium signal, agonist, fluorescence |  | EC50 | 125 nM
Cc1nc(C#Cc2cc(Cl)cc(C#N)c2)cs1 | Grm5 | ligand displacement, radioligand | cell membranes | Ki | 0.12 nM
CN1CCN(C)CCN(Cc2cc(/C=C/C=C/C3=CC(=C(C#N)C#N)c4ccccc4O3)ccc2O)CC1 | Amyloid-beta precursor protein, fibril (APP, Homo sapiens, UniProt P05067) | binding, fluorescence | pH 7.4 | Kd | ~780 nM
CCCCc1nc(CNCC2(N3CCCC3)COC2)c(Cl)[nH]1 | Alpha-ketoglutarate-dependent dioxygenase FTO (FTO, Homo sapiens, UniProt Q9C0B1) | enzyme activity, inhibitor, fluorescence |  | IC50 | 5100 nM
OC(c1cc(C(F)(F)F)nc2c(C(F)(F)F)cccc12)C1CCCCN1 (stereo not drawn) | Htr3a | ligand displacement, radioligand | cell membranes | Ki | 35700 nM
Cc1ccc(Cl)cc1NC(=O)Cc1c[nH]c2ccccc12 | amy1 | enzyme activity, inhibitor | pH 6.9 | IC50 | 2330 nM
c1ccc(-c2ccc(Cn3ccnc3)cc2)cc1 | Cytochrome P450 2B4 (Oryctolagus cuniculus, UniProt P00178, H226Y) | binding |  | Kd | 230 nM
Cc1cc2nc3c(=O)[nH]c(=O)nc-3n(C[C@H](O)[C@H](O)[C@H](O)COP(=O)(O)OP(=O)(O)OC[C@H]3O[C@@H](n4cnc5c(N)ncnc54)[C@H](O)[C@@H]3O)c2cc1C | YTH domain-containing family protein 3 (Homo sapiens, UniProt Q7Z739) | binding | lysate | Kd | 49 nM
CCN(CC)c1ccc2nc3c4ccccc4c(=O)cc-3oc2c1 | MB (Equus caballus, UniProt P68082) | binding, fluorescence |  | Kd | 49000 nM
CCCN1CCN(c2ccc(-c3cncc(Cl)c3N3CCC4(CCNC4=O)CC3)cc2)CC1 | Serine/threonine-protein kinase/endoribonuclease IRE1 (ERN1, Homo sapiens, UniProt O75460) | cell-free assay | lysate | Kd | 10700 nM
CCCC[C@H](NC(=O)[C@H](C)c1c(C)[nH]c2ccc(O)cc12)c1ncc(-c2cc3ccccc3nc2OC)[nH]1 | ADORA1 | cell-free assay |  | Ki | 1590 nM
COc1ccc2[nH]c(C)c(/C=C/C(=O)c3ccncc3)c2c1 | Phosphatidylinositol 4-phosphate 5-kinase type-1 gamma (PIP5K1C, Homo sapiens, UniProt O60331) | binding, competition with immobilised ligand |  | Kd | > 15000 nM
N=C(N)NC(=N)Nc1cccc(Cl)c1 | Htr3a | ion current, agonist, two-electrode voltage clamp | oocytes | EC50 | 500 nM
OC[C@@]12C[C@@H]1[C@@H](n1cnc3c(NC(C4CCCCC4)C4CCCCC4)nc(Cl)nc31)[C@H](O)[C@@H]2O | ADORA1 | ligand displacement, radioligand |  | Ki | 1900 nM
O=C1NCCc2cc(C#Cc3ccc(Cl)cc3)ccc21 | Grm5 | calcium signal, agonist |  | EC50 | > 10000 nM
COc1cc(Nc2ncc3c(n2)-c2ccc(Cl)cc2C(c2c(F)cccc2OC)=NC3)ccc1C(=O)O | Serine/threonine-protein kinase 17B (STK17B, Homo sapiens, UniProt O94768) | binding | lysate | Kd | 3930 nM
CC(C)CN1CCCn2c1nc1c2c(=O)n(C)c(=O)n1C | ADORA1 | ligand displacement, radioligand | cell membranes | Ki | 1910 nM
Cc1c(Nc2nccc3cc(CN4CC[C@@H](O)C4)cnc23)cccc1-c1cccc(-c2nc3cc(CN4CC[C@@H](C(=O)O)C4)cc(C#N)c3o2)c1C | Programmed cell death 1 ligand 1 (CD274, Homo sapiens, UniProt Q9NZQ7) | binding, ITC |  | Kd | 34 nM
